As a reminder, the half-life is the time needed for the level to fall by half in the phase considered. A word on the AUC(0-inf): it is the area under the concentration-time curve extrapolated to infinity. One may read the Cmax as the maximum level reached in the sampled fluid or tissue. The IC50 is the concentration that gives 50% inhibition. As usually defined, the clearance is the rate of elimination divided by the concentration.

Data set [1] in a line: Half life in Sprague-Dawley rat at 5 mg/kg, po. On the set-up: dose 5 mg/kg, route oral. Type of data set: ADME, organism-based. The conditions noted are these: in vivo. The method, boiled down:
(§1)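 Female Sprague–Dawley rats dosed as 1-in-4 cassette or discrete studies. iv in DMSO/PEG200 20:80; po in aqueous 2% Tween 80/0.5% methyl cellulose. Parameters reported: C0, Cmax, t1/2, plasma clearance, Vss, AUC0-inf and %F.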

Data set [2] is described as follows: AUC (0 to infinity) in Sprague-Dawley rat at 5 mg/kg, po. The format is ADME, organism-based. Set-up: time infinity, dose 5 mg/kg, route oral. The conditions noted are these: plasma.
Data set [3] is described as follows: Cmax in cynomolgus monkey at 5 mg/kg, po. Type of data set: ADME, organism-based, Macaca fascicularis. Set-up: dose 5 mg/kg, route oral. Particulars: in vivo.
The target in a further data set is T1, Progesterone receptor (Homo sapiens, UniProt P06401).
T1 sequence (P06401 whole entry): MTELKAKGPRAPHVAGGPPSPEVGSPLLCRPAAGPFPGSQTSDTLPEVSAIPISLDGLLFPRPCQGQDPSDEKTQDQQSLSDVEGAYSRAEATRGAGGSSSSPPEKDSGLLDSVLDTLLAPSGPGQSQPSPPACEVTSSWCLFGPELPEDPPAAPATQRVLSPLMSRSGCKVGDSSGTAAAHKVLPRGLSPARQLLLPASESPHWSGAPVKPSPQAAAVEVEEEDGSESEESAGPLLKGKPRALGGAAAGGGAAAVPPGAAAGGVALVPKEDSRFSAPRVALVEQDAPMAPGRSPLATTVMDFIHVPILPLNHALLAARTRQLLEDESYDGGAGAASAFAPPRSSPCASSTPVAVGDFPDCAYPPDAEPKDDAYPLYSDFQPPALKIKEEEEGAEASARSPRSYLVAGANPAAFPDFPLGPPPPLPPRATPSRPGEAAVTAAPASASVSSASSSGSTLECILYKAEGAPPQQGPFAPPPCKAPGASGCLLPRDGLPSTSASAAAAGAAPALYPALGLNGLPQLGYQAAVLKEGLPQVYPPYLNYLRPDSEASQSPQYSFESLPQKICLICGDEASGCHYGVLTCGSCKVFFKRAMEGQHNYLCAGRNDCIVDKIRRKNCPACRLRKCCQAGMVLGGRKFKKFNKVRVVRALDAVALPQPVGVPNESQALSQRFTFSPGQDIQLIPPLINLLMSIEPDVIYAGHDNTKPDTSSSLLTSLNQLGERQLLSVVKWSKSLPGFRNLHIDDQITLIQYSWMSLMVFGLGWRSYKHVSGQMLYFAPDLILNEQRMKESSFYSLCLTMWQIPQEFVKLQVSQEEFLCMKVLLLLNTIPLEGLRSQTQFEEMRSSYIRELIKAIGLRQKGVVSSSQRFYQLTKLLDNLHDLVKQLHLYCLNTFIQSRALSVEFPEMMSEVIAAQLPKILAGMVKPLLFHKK
As to the kind of experiment: Antagonist activity at human PR expressed in human T47D cells assessed as inhibition of progesterone induced alkaline phosphatase. The format is functional, cell-based.

Data set [4] deals with Rhesus monkey. As to the kind of experiment: Effect on myometrial weight of rhesus monkey. The format is functional, Macaca mulatta. The method, boiled down:
(§2)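 Adult female rhesus macaques (n=3) with regular cycles dosed 10 mg/(kg·day) po in 2% Tween 80/0.5% methylcellulose with cherry flavoring for 28 days from cycle day 2. Serum estradiol and progesterone measured every 3 days. Necropsy on day 28. Uterine weights are of half the uterus; KI-67 and mitotic indices counted per 1000 cells. Values given as mean ± SE.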

Data set [5] in a line: Volume of distribution at steady state in Sprague-Dawley rat at 0.5 mg/kg, iv. The format is ADME, organism-based. Set-up: dose 0.5 mg/kg, route intravenous. The conditions noted are these: in vivo, read-out: Vdss. The method, boiled down: as §1
A short description of data set [6]: AUC (0 to infinity) in Sprague-Dawley rat at 1 mg/kg, iv. The conditions noted are these: plasma. Type of data set: ADME, organism-based. Set-up: time infinity, dose 1 mg/kg, route intravenous.
The nature of data set [7]: AUC (0 to infinity) at steady state in cynomolgus monkey at 1 mg/kg, iv. Set-up: time infinity, dose 1 mg/kg, route intravenous. Particulars: plasma. Type of data set: ADME, organism-based, Macaca fascicularis.
Data set [8] concerns Rhesus monkey. Put plainly: Effect on basalis KI67 assessed as number of KI67 labeled cells of rhesus monkey. Type of data set: functional, Macaca mulatta. The method, boiled down:
as §2

Data set [9] can be described thus: Plasma clearance in cynomolgus monkey at […], iv. Type of data set: ADME, organism-based, Macaca fascicularis. Set-up: dose 0.25 mg/kg, route intravenous.
In data set [10] the test system is Rhesus monkey. Put plainly: Effect on cell proliferation in rhesus monkey assessed as number of mitotic cells per 1000 cells.
The target in data set [11] is T2, Mineralocorticoid receptor (Homo sapiens) (UniProt P08235).
T2 sequence (whole entry): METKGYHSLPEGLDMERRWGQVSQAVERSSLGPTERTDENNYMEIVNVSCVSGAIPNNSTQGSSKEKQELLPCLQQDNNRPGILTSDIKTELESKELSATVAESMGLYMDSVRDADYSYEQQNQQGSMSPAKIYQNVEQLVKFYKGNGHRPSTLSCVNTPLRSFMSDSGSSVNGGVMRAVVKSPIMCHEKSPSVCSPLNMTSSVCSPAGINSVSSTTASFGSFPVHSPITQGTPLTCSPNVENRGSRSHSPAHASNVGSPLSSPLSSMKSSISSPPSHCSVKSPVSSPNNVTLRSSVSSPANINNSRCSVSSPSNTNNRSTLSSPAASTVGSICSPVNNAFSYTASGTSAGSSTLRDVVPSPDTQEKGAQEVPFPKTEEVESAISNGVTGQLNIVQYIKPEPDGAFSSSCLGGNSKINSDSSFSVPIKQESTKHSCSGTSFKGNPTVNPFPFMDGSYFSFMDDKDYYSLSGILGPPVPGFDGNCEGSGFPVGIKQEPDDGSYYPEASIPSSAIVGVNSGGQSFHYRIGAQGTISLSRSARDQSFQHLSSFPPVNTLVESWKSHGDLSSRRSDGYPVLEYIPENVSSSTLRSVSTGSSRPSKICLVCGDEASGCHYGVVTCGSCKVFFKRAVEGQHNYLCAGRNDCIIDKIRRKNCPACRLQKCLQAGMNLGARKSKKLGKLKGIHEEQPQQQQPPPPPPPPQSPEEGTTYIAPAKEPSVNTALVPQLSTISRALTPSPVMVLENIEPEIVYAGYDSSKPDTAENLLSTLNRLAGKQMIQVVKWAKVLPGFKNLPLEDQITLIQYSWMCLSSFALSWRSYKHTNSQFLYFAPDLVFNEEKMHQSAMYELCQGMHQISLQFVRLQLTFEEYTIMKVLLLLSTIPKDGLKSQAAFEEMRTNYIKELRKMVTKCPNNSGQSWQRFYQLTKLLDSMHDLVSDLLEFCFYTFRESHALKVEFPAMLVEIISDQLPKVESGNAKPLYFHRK
Put plainly: Agonist activity at human MR ligand binding domain receptor expressed in african green monkey COS7 cells by Gal4 hybrid assay. The conditions noted are these: COS-7. Type of data set: cell-based. The gist of the method: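 Gal4-steroid receptor LBD fusion plasmid plus GAL4_UAS (5 copies, E1b TATA)-luciferase reporter, 50 ng/well each, transfected 16 h into COS-7 cells grown in phenol red-free DMEM with 10% charcoal/dextran-treated FBS. Compound treatment 20 h, then luciferase read-out. Antagonist mode uses 3 nM aldosterone (hMR) or 5 nM 17β-estradiol (hER). Values are the average of at least duplicate determinations.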

The nature of data set [12]: Drug level in cynomolgus monkey at […], iv. Set-up: dose 0.25 mg/kg, route intravenous. The format is ADME, organism-based, Macaca fascicularis. The conditions noted are these: in vivo.
Data set [13] relates to Rhesus monkey. As to the kind of experiment: Effect on endometrium thickness of rhesus monkey. The format is functional, Macaca mulatta. The method, boiled down: as §2
Data set [14] is described as follows: Half life in Sprague-Dawley rat at 1 mg/kg, iv. Type of data set: ADME, organism-based. Set-up: dose 1 mg/kg, route intravenous. Particulars: in vivo. The gist of the method: as §1
Data set [15] can be described thus: Cmax in Sprague-Dawley rat at 5 mg/kg, po. The format is ADME, organism-based. Set-up: dose 5 mg/kg, route oral. The conditions noted are these: in vivo. The gist of the method: as §1
In data set [16] the test system is Rhesus monkey. As to the kind of experiment: Effect on endometrium weight of rhesus monkey. Type of data set: functional, Macaca mulatta. The method, boiled down: as §2
Data set [17] in a line: AUC (0 to infinity) in Sprague-Dawley rat at 0.5 mg/kg, iv. The format is ADME, organism-based. Set-up: time infinity, dose 0.5 mg/kg, route intravenous. The conditions noted are these: plasma.

Activity calls are given as the source filed them.

Consider `Cn1c(C#N)ccc1-c1cc(F)c2c(c1)C(C)(C)C(=O)N2`, for which the half-life in [1] was 9.3 h; in [14], 9.4 h. Besides, the AUC(0-inf) in [2] stood at 7150 ng·h/mL; in data set [6], 4650 ng·h/mL; in [7], 2360 ng·h/mL; in data set [17], 1980 ng·h/mL. Besides, the Cmax amounted to 179 ng/mL in [3] and 414 ng/mL in [15]. Moreover, the IC50 at Progesterone receptor is 5 nM. The Activity in the data set with Rhesus monkey [4] came to 1760 mg; with Rhesus monkey [8], 0; in the data set with Rhesus monkey [10] it was 2.2; with Rhesus monkey [13] it was 2.2 mm; in the data set on Rhesus monkey [16], 60 mg. Also, in [5], the Vd was found to be 2.9 L/kg. This compound also registered a clearance in data set [9] of 7 mL/min/kg. Also, the outcome in [11] was inactive. In addition, the C0 in data set [12] stood at 178 ng/mL.

For the origin of these results see ChEMBL document CHEMBL1144664, “Design, synthesis, and SAR of new pyrrole-oxindole progesterone receptor modulators leading to 5-(7-fluoro-3,3-dimethyl-2-oxo-2,3-dihydro-1H-indol-5-yl)-1-methyl-1H-pyrrole-2-carbonitrile (WAY-255348)” (J Med Chem, 2008).
